From PubChem BioAssay
MEKK3 PB1 HTS: modulators (inhibitors or enhancers) of MEK5 binding to human MEKK3 PB1 domain | Q99759 | bead-based flow cytometry, Alexa488-MEK5 binding to MEKK3; actives lie on both sides; 0 = blocked by unlabeled MEK5, 100 = vehicle | binding response (% of control), % at 10 µM | 1.4% of 290,000 active;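 active = binding response more than 3 SD above or below the average of its plate-row segment, actives on both sides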;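 note: Alexa488 bead fluorescence after subtracting the streptavidin-only scavenger bead signal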
Dynein transport: blocks dynein driven cargo transport along microtubules | 3617.4 mouse cells, GR-EGFP nuclear translocation imaging; test concentration mostly 20 µM; stimulated with dexamethasone, 1 µM; hits give low values | z-score, hits read low | 0.47% of 220,000 active | AID 1381;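 active = plate z-score of nuclear minus cytoplasmic receptor signal below a set negative limit, without overly bright fluorescence or cell loss, cut at about -3.5 in these data, passing the limit was not always enough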;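 note: z-score of nuclear minus cytoplasmic ring GR-EGFP intensity difference per well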
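Buffer or medium – tet-free medium with charcoal-stripped serum · Signal – automated 10x imaging of fixed Hoechst-stained cells · Also added – dexamethasone agonist, 1.0 µM final, for 30 min · Incubation – induction 48 h, compound 1 h, agonist 30 min · Read-out – GR-EGFP nuclear translocation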
ATG4B inhibitor: ATG4B (human) cysteine protease inhibition; ATG4B cleavage of LC3-PLA2, NBD-HPC fluorescence, 1 h; inhibition, % at 8.33 µM; 0.51% of 340,000 active; Q9Y4P1; in the data active = inhibition above about 40%
Beta2AR agonist: activates human beta-2 adrenergic receptor causing internalization. response, % (test concentration not listed). Am2.2-beta2AR cells, FAP receptor internalization, flow cytometry. 0.43% of 340,000 active. AID 504454;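 active = response above a set limit, near 3 SD of response in nonfluorescent compounds, cut at about 42% in these data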
Target sequence (P07550 whole entry, looked up): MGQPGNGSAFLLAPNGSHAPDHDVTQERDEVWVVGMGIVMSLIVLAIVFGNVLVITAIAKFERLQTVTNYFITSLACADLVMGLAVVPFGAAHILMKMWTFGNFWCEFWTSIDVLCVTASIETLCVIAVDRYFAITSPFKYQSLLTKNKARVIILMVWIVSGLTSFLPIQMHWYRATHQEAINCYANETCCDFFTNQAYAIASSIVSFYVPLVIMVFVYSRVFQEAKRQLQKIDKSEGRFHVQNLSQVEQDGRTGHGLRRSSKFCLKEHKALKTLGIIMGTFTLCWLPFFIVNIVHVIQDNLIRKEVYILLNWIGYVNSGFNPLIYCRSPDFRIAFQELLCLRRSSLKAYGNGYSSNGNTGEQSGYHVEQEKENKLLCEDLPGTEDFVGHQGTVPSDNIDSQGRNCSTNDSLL
MEKK2mut PB1 HTS: signal of MEK5 binding to mutant human MEKK2 PB1 domain; 0.35% of 290,000 active; percent response, % at 10 µM; bead flow cytometry, Alexa488-MEK5 binding to MEKK2 mutant; AID 1530; in the data active = percent response above about 24%, passing the limit was not always enough
MEKK2 WT-MEK5: raises or lowers MEK5 binding to wildtype human MEKK2 PB1 domain. bead flow cytometry, Alexa488-MEK5 binding to MEKK2 WT; actives lie on both sides. binding response (% of control), % at 10 µM. 1.1% of 290,000 active; in the data active = binding response below about 67% or above about 130%
MEKK2wt confirm: raises or lowers MEK5 binding to wildtype human MEKK2, retest. 2.4% of 5,900 active. bead flow cytometry, Alexa488-MEK5 binding to MEKK2 WT; actives lie on both sides. binding response (% of control), % at 10 µM. shares compounds with MEKK3 PB1 HTS; in the data active = binding response below about 16% or above about 210%; inactive = in between
MEKK2mut-MEK5: signal of MEK5 binding to mutant human MEKK2, retest | shares compounds with MEKK3 PB1 HTS | bead flow cytometry, Alexa488-MEK5 binding to MEKK2 mutant | percent response, % at 10 µM | 2% of 5,900 active | AID 1893; in the data active = percent response mostly above about 71%, no sharp cut-off; inactive = mostly below about 38%;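 note: higher means compound restores mutant binding toward wildtype level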
MEKK3-MEK5 inh: MEKK3-MEK5 PB1 inhibition, single concentration confirmation; bead flow cytometry, Alexa488-MEK5 binding to MEKK3; hits give low values; shares compounds with MEKK3 PB1 HTS; binding response (% of control), % at 10 µM; AID 1894; 1.8% of 5,900 active;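 active = binding response below 72% of control, or above a set upper limit, though filed actives all read lower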;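 note: 100% = DMSO only wells and 0% = binding blocked by excess unlabeled MEK5; lower values mean stronger disruption of MEK5 binding to MEKK3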
An asterisk follows results filed as active; nt = not tested or not shown; [ ] = another dose, or the depositor's remark. Hits are enriched below; roughly 2.9% of the tested compounds scored in any of these assays.

SMILES	MEKK3 PB1 HTS	Dynein transport	ATG4B inhibitor	Beta2AR agonist	MEKK2mut PB1 HTS	MEKK2 WT-MEK5	MEKK2wt confirm	MEKK2mut-MEK5	MEKK3-MEK5 inh
Nc1ccc(CN2CCCCCC2)cc1	116.0	0.203	3.0	1.9	13.0	136.0*	41.0	-20.0	81.0
CCNS(=O)(=O)c1ccc(NC(=O)Nc2cc(C)ccc2OC)cc1	104.0	-0.775	-9.7	13.3	0.0	102.0	nt	nt	nt
Cc1ccc(C(c2c(C)nn(-c3ccccc3)c2N)c2c(C)nn(-c3ccccc3)c2N)cc1	99.0	-0.409	-16.8	2.8	-1.0	96.0	nt	nt	nt
S=c1[nH]nc(-c2cccnc2)n1-c1ccccc1	80.0*[inhibitor]	-0.0819	-11.0	3.9	2.0	101.0	98.0	-4.0	105.0
COc1ccc(CSc2n[nH]c(C)n2)cc1[N+](=O)[O-]	130.0*	0.629	2.7	-4.9	4.0	106.0	-3.0*[inhibitor]	-5.0	94.0
COC(=O)CC(=O)O[C@H]1C=C[C@@H](NC(=O)OC(C)(C)C)C1	nt	nt	1.0	-1.8	nt	nt	nt	nt	nt
C=CCn1c(SCC(=O)c2c(N)n(C)c(=O)n(C)c2=O)nnc1-c1ccncc1	105.0	0.49	5.5	0.0	-3.0	101.0	nt	nt	nt
CCOC(=O)N1CCN(S(=O)(=O)c2ccc(C(=O)N(CCN(CC)CC)c3nc4ccc(C)cc4s3)cc2)CC1	107.0	nt	4.1	6.2	20.0	130.0	nt	nt	nt
COc1cc2c3nnc(-c4ccccc4)c-3cn(Cc3ccccc3F)c2cc1OC	96.0	1.39	-10.2	nt	26.0	153.0*	132.0	13.0	99.0
CS(=O)(=O)N1N=C(c2ccc(Cl)cc2)CC1c1cccs1 (stereo not drawn)	101.0	-2.03	8.1	-13.5	1.0	100.0	nt	nt	nt
CCn1c(CNC(=O)c2cccs2)nnc1SCC(=O)Nc1cc(Cl)ccc1C	100.0	1.83	-11.5	-1.0	8.0	103.0	nt	nt	nt
Cc1c(Cc2ccc3c(c2)OCO3)sc(NC(=O)c2ccccc2)c1C(N)=O	75.0*[inhibitor]	-0.843	-4.7	-4.5	-7.0	81.0	97.0	-1.0	100.0
C=CCn1c(SCC(=O)c2c(N)n(C)c(=O)n(C)c2=O)nnc1-c1ccccc1F	107.0	-2.17	-3.0	1.9	108.0*	85.0	101.0	2.0	103.0
COc1ccc(NC(=O)/C(C#N)=C\c2ccc(N3CCOCC3)o2)cc1	98.0	-1.14	-11.9	-6.1	-10.0	90.0	nt	nt	nt
CCOC(=O)C(=Cc1ccc(Br)cc1)C(=O)OCC	103.0	-2.4	-3.5	0.4	2.0	105.0	nt	nt	nt
COc1cc(/C=C2\SC(=S)N(CC(=O)Nc3ccc(O)cc3)C2=O)cc(OC)c1OC	67.0*[inhibitor]	-0.522	2.3	0.8	90.0*	51.0	87.0	-12.0	97.0
Cc1ccc(S(=O)(=O)Nc2ccc(N(C)C)cc2)cc1	94.0	-0.715	0.5	1.6	3.0	96.0	nt	nt	nt
Cc1ccc2c(Cl)cc(Cl)c(OCC(=O)N3CCCC3)c2n1	105.0	0.196	-12.3	-0.5	2.0	101.0	nt	nt	nt
COc1ccc(OCC(=O)NNC(=O)c2ccccn2)cc1	nt	-0.00201	-8.0	3.7	nt	nt	nt	nt	nt
CC(C)(C)c1ccc(-c2nnc(N)o2)cc1	98.0	-1.26	-8.5	2.3	0.0	98.0	nt	nt	nt
CN1C=CC(=O)[C@@H](OC(=O)Nc2ccc(Br)cc2)[C@H]1c1ccccc1Br	nt	nt	-13.5	5.0	nt	nt	nt	nt	nt
